Source: PubChem
Shown is part of a subset that was picked to be rich in hits.
INS promoter act: TRM-6 insulin promoter activation; TRM-6 cells (human fetal islet line), insulin promoter eGFP reporter, imaging; plate-scaled: unstimulated 0, stimulated control 100; activation, % at 2 µM; hit rate 0.81% among 130,000;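 active = activation at 2 µM above a set limit, confirmed on inspection of the cell images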;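 also: share of cells whose green reporter signal exceeds an intensity cutoff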
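System – TRM-6 insulin promoter–eGFP reporter cells · Probe or stimulus – 0.75 µM tamoxifen as reporter inducer · Dosing – single-point 2 µM compound dose · Incubation – tamoxifen pre-incubation 15 h overnight, then compound exposure 48 h at 37 °C · Measured by – fixed-cell fluorescence microscopy, eGFP plus Hoechst · Evaluation – percent GFP-positive cells normalized to per-plate controls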
Active calls of the source: *; [ ] = another dose, or the depositor's remark.

SMILES	INS promoter act
O=C(CCCCCCCC(=O)NCC1CCCO1)NCC1CCCO1 (configuration not stated)	-3
CCN(CC)CCCN1C(=O)C(O)=C(C(C)=O)C1c1cccc(OC)c1 (configuration not stated)	-7
CCCNc1nc(N)nc(-c2cc(Cl)ccc2OC)n1	0
CN(C)S(=O)(=O)c1cccc(C(=O)Nc2ccccc2)c1	7
COC(=O)CCC(=O)c1oc2ccccc2c1N	-3
O=c1c(-c2cc3ccccc3o2)[n+]([O-])c2ccccc2n1OCc1ccccn1	-5
COc1ccc(S(=O)(=O)N(C)CC(=O)N2CCOCC2)cc1Cl	462*
COc1ccc(/C=C2\NC(=S)N(CC3CCCO3)C2=O)c(OC)c1C (configuration not stated)	-3
C=CCn1c(SCC(=O)Nc2sccc2C#N)nc2sc(C)c(C)c2c1=O	-6
CCN1/C(=C/c2ccc3cc(C)ccc3[n+]2C)Sc2ccc3sccc3c21	376*
CCN(C(=O)Cc1c(C(=O)O)n(C)c2ccccc12)c1ccc(F)cc1	-7
Cc1nc(NC(=O)COc2ccccc2)sc1C(=O)Nc1ccccc1	4
COc1cccc(-c2nnc(SCC(=O)NCc3ccc4c(c3)OCO4)n2Cc2ccco2)c1	-4
COC(=O)CCCC(=O)NC(C)c1cnn(-c2ccccc2C)c1C (configuration not stated)	0
Cc1sc(-n2c(C)cc(C=O)c2C)c(C(=O)O)c1C	-3
Cc1ccc(S(=O)(=O)N2CCN(CC(=O)NC3CCCc4ccccc43)CC2)c(C)c1 (configuration not stated)	0
C#CCCCCCCC#CCN(C)C	0
COc1ccc(NCc2nnc(SCC(=O)Nc3cc(C(F)(F)F)ccc3Cl)o2)cc1	-7
Cc1ccccc1NC(=O)COc1ccc(Br)cc1C	431*
Cn1c(NCc2c(O)ccc3ccccc23)nc2ccccc21	-7
COc1ccc(S(=O)(=O)NCCSC(C)(C)C)c(Cl)c1Cl	4
O=C(c1cccn2c(=O)c3ccccc3nc12)N1CCN(Cc2ccc3c(c2)OCO3)CC1	7
O=C(ONC1=NCCCCC1)c1ccc([N+](=O)[O-])cc1	3
CCOc1ccc(NS(=O)(=O)c2ccc(OC)c(NC(=O)c3ccc4c(c3)OCCO4)c2)cc1	0
Cc1sc2ncn(Cc3ccccc3F)c(=O)c2c1C	0
SMILES	INS promoter act
Cn1c(N)c(C(=O)COC(=O)c2cncc(Br)c2)c(=O)n(C)c1=O	-10
COc1ccccc1N1CCN(C(=O)C2CCN(S(=O)(=O)c3ccc(C)cc3)CC2)CC1	-6
Cc1c(-c2ncn[nH]2)sc(C#N)c1-c1ccccc1	0
COc1ccccc1NS(=O)(=O)c1cc([N+](=O)[O-])ccc1N/N=C/c1c(C)[nH]c2ccccc12	260*
CCOC(=O)n1c(=O)n(Cc2ccccc2C)c2ccccc21	0
CNS(=O)(=O)c1cccc(C(=O)OCc2cc(=O)n3cc(Br)ccc3n2)c1	10
NS(=O)(=O)c1ccc(NC(=S)N2CCN(c3ccccc3Cl)CC2)cc1	-5
Cc1ccc(-c2nnn(CC(=O)N(Cc3ccccc3F)C(C(=O)NC3CCCC3)c3ccncc3)n2)o1 (configuration not stated)	231
CCOC(=O)COc1ccc(C(=O)NC2CCCCC2)cc1	0
CCOC(=O)C(=O)NC(C)CCc1ccccc1 (configuration not stated)	-7
O=S(=O)(c1cccc(S(=O)(=O)N2CCC(N3CCCCC3)CC2)c1)N1CCOCC1	631*
O=C(NCCCN1CCCC1=O)C1CCN(S(=O)(=O)N2CCOCC2)CC1	131
Cc1ccc(NC(=O)CSc2nnc(-c3cccnc3)n2CCN2CCCCC2)cc1	8
Cc1csc(NC(=O)C2CCN(S(=O)(=O)c3ccccc3F)CC2)n1	111
CCn1c(=O)cc(OCC(=O)NCCc2cccc(C)c2)c2ccccc21	129*
Cc1cc(OCC(=O)c2ccc(F)cc2)ccc1N1C(=O)CCC1=O	7
O=C1CC(N2CCSCC2)C(=O)N1CCc1ccccc1 (configuration not stated)	-5
CCOC(=O)C1CCCN(S(=O)(=O)c2ccc(C)cc2)C1 (configuration not stated)	0
O=C(O)C1C2CCC(O2)C1C(=O)NCc1ccc(Cl)cc1 (configuration not stated)	-62
O=S(=O)(NCc1cccnc1)c1ccc2c(c1)OCCO2	469*
Cc1cc(C)nc(SCC(=O)N/N=C/c2cccn2-c2ccc(O)cc2)n1	106*
CCn1c(SCC(=O)N2CCN(c3ccccc3)CC2)nnc1-c1ccncc1	6
CCOc1ccccc1NC(=O)CN(C)S(=O)(=O)c1ccc(OC)c(C)c1	-3
COc1cc2c(cc1OC)-c1cc(OCc3ccccc3Cl)nc(=O)n1CC2	-66
O=C(OCc1nnc(-c2ccccc2)o1)c1cccnc1Cl	-7
SMILES	INS promoter act
CC(C)(C)OC(=O)N1CCC[C@H]1c1nnc(SCc2ccccc2F)o1	0
Cc1cccc(N2CCN(C(=O)CCCn3c(=S)[nH]c4cc5c(cc4c3=O)OCO5)CC2)c1C	0
COC(=O)c1c(C)oc2ccc(NS(=O)(=O)c3cc(OC)ccc3OC)cc12	-81
COc1cccc(N2CCN(C(=O)CCCCCNc3nc(=S)[nH]c4ccccc34)CC2)c1	6
Cc1onc(-c2ccccc2Cl)c1C(=O)Nc1cccc2nsnc12	-77
O=C(CCCCn1c(=S)[nH]c2ccsc2c1=O)NCc1ccc2c(c1)OCO2	-10
O=C(/C=C\c1ccc2c(c1)OCO2)Nc1c2c(nn1-c1ccc(Cl)cc1)CSC2	-7
CCOC(=O)N1CCN(C(=O)CSc2ccc(-c3ccccc3)nn2)CC1	3
O=C(NCc1ccccc1)N1CCC(c2nc3ccccc3[nH]2)CC1	-8
Cc1cc(NC(=O)c2sccc2C)n(-c2cccc(Cl)c2)n1	-3
CC(CN(C)Cc1nc(Cc2cccc(C(F)(F)F)c2)no1)CN1CCCC1 (configuration not stated)	138
C=CCn1c(SCc2nc3sc4c(c3c(=O)[nH]2)CCCC4)nc2ccccc2c1=O	5
CC1CCN(C(=O)C2CCN(S(=O)(=O)c3cnc[nH]3)CC2)CC1	506*
COc1ccc(/C=N/NC(=O)c2ccc(Br)o2)cc1Cn1cc([N+](=O)[O-])cn1	0
Fc1ccc(CSc2nncn2NCc2ccccc2)cc1	428*
COc1ccc(C(=O)N2CCC(C(=O)O)CC2)cc1	-6
CC(=O)c1cn(CC(=O)Nc2ccc(C)c(C)c2)c2ccccc12	533*
O=C(CCCN1C(=O)c2ccccc2C1=O)NCc1cccnc1	473*
Cc1cc(C(F)(F)F)nc(SCC(=O)NC2CC3CCC2C3)n1 (configuration not stated)	431*
O=[N+]([O-])c1ccc(N/N=C2\CC3CC=CC23)cc1 (configuration not stated)	0
O=C1C(Cl)=C(NCCc2ccccc2)C(=O)N1CCc1ccccc1	-9
Cc1ccc(S(=O)(=O)Nc2cccc(C(=O)Nc3cc(C)ccn3)c2)cc1	7
CC[n+]1c(/C=C/Nc2ccccc2)oc2ccc(OC)cc21	456*
CSc1nsc(/C=C/Nc2ccc(O)cc2C)c1C#N	809*
O=C(CCCN1C(=O)CCC1=O)Nc1ccc2c(c1)OCCO2	118
SMILES	INS promoter act
COc1cc(/C=C(/Sc2nnc(-c3ccc(F)cc3)o2)C(=O)O)ccc1OC(F)F	-7
CCOc1cc(S(=O)(=O)Nc2ccc(Cl)cn2)ccc1Cl	-2
COC(=O)C1CC(O)CN1C(=O)Nc1cccc(C(F)(F)F)c1 (configuration not stated)	0
COc1ccccc1/C=C/C(=O)N1CCCC1	3
COc1ccc(-n2c(Cc3cc(=O)[nH]c(=O)[nH]3)nnc2SCC(=O)Nc2cc(C(F)(F)F)ccc2Cl)cc1	255*
Cc1c(C)n(C(=O)CSc2nc3ccccc3[nH]2)c2ccccc12	6
